Data from PubChem BioAssay AID504769 (Southern Research Specialized Biocontainment Screening …, 2011).

Tested on: Bladder 5637 cells viability, CellTiter-Glo, 72 h
Experiment: cytotoxicity in 5637 bladder cells, dose response, cytotoxicity control for bacterial capsule biogenesis inhibitors, cell-based, set 2 (AID 504769)
Method in brief: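 Material: Bladder carcinoma 5637 cell line | Schedule: 72 h compound exposure | Technique: CellTiter-Glo luminescence | Benchmarks: Hyamine as cytotoxic control, untreated cells as reference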

Cc1cc(C)c2nc(NC(=O)c3ccccn3)sc2c1
CC50: 6.19 µM

O=C(Nc1nc2ccccc2s1)c1cccnc1
CC50: 129 µM

O=C(Nc1nc2c(F)cccc2s1)c1ccccn1
CC50: 2.56 µM

O=C(Nc1nc2c(F)cc(F)cc2s1)c1ccccc1
CC50: 30.9 µM

O=C(Nc1nc2c(Cl)cc(Cl)cc2s1)c1ccccn1
CC50: 3.55 µM

O=C(Nc1nc2c(F)cc(F)cc2s1)c1ccncc1
CC50: 71.8 µM

O=C(Nc1nc2ccccc2s1)c1ccncc1
CC50: 104 µM

O=C(Nc1nc2ccc(F)cc2s1)c1ccccn1
CC50: 3.32 µM
